Screening results (PubChem BioAssay)
5-HT1A blocker: blocks the human serotonin 5-HT1a receptor; P08908; CHO 5-HT1a Ga15 NFAT-bla reporter, antagonist mode; inhibition, % at 10 µM; 62,000 tested, 0.68% active; AID 612;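 active = inhibition above the mean of all tested compounds plus 3 SD, cut at about 43% in these data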;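 also: receptor stimulated by 5-CT agonist at 100 nM near EC80; beta-lactamase reporter measured by ratiometric fluorescence of a cleavable substrate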
S1P1 ag-PAM: agonists and agonism potentiators of human S1P1 receptor | P21453 | S1P1 CRE-bla cells, forskolin, beta-lactamase FRET, potentiator mode; S1P1 agonist co-added at EC20, 2 nM; 100% = saturating reference agonist, 0% = basal | activation, % at 9.5 µM | 56,000 tested, 0.57% active | AID 449;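 active = activation above a cutoff set at the mean activation of all tested compounds plus 3 SD, cut at about 54% in these data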;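 also: forskolin at 4 µM as EC80 and the EC20 agonist is SEW2871; 100% = SEW2871 at its EC100 plus forskolin at EC80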
Target sequence (P21453 whole entry, looked up): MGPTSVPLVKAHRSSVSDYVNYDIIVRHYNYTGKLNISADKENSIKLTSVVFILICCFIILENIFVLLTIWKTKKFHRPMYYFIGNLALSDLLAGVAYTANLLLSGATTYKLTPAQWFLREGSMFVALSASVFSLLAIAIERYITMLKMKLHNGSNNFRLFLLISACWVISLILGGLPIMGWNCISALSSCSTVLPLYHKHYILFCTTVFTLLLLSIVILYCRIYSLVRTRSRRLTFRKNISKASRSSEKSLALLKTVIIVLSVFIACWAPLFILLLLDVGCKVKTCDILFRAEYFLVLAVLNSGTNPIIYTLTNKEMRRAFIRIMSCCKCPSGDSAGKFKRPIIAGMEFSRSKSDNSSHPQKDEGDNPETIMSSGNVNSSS
HTR1E antagonist: 5-HT1E (human) receptor antagonism | CHO 5-HT1E Ga15 NFAT-bla reporter, FRET, antagonist | inhibition, % at 6 µM | AID 571 | 65,000 tested, 0.99% active;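 active = inhibition above a set limit, the mean inhibition across every tested compound plus 3 SD, cut at about 29% in these data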;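 also: signal is the 460 over 535 nm emission ratio of beta-lactamase substrate; 0% = agonist plus DMSO wells and 100% = wells without agonist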
5HT1E ag: activates the human 5-HT1E serotonin receptor; CHO 5-HT1E Ga15 NFAT-bla reporter, FRET; 0% DMSO wells, 100% control agonist wells; P28566; 65,000 tested, 0.69% active; AID 574; activation, % at 6 µM;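 active = activation above a set limit, the screen-wide mean activation plus 3 SD, cut at about 8.5% in these data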;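 also: 100% = positive control agonist at 1 µM giving full maximal response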
S1P3 agonist: activates the human S1P3 receptor; S1P3 NFAT-BLA reporter cells, agonism, FRET ratio; relative to 1 µM S1P, basal subtracted; activation, % at 4.5 µM; 60,000 tested, 0.1% active; AID 373;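 active = activation above the screen-wide mean plus 3 SD, cut at about 4.5% in these data, passing the limit was not always enough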
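Assay system: CHO cells stably expressing human S1P3, Gα16 and NFAT-β-lactamase reporter. Timing: overnight plating, 4 h compound 37 °C, 2 h substrate RT. Signal: β-lactamase FRET emission ratio 460/535 nm. Measure: percent activation versus median 1 µM S1P response, basal-subtracted, per plate. Repeats: primary screen single test, confirmation screen in triplicate.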
HTR1A agonist: agonists of human 5-HT1a serotonin receptor | P08908 | CHO 5-HT1a Ga15 NFAT-bla reporter, FRET ratio; 0% basal, 100% maximal reference agonist | activation, % at 10 µM | 65,000 tested, 0.56% active;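 active = activation above the screen-wide mean activation plus 3 SD, cut at about 19% in these data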;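 also: 0% = DMSO wells and 100% = 5-CT at EC100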
An asterisk follows results filed as active. In the library only some 3% were active in any assay of this set; here they are far more common.

Screening CCN(CC)CCCNC(=O)c1cn(CCOC)c(=O)c2c1c1ccccc1n2C returned 5-HT1A blocker 11, S1P1 ag-PAM 6, HTR1E antagonist 4, 5HT1E ag 0, S1P3 agonist 0 and HTR1A agonist -2.
Screening CCOC(=O)C1CCN(c2ncnc3c2oc2ccccc23)CC1 returned 5-HT1A blocker 20, S1P1 ag-PAM 97*, HTR1E antagonist 2, 5HT1E ag 0, S1P3 agonist -1 and HTR1A agonist 0.
For O=C(CSc1nnc(-c2c[nH]c3ccccc23)o1)N(Cc1ccccc1)c1ccc(F)cc1 the results were 5-HT1A blocker 24, S1P1 ag-PAM 107*, HTR1E antagonist -10, 5HT1E ag 0, S1P3 agonist 5 and HTR1A agonist 1.
`CCCCNC(=O)c1ccccc1C(=O)NCCCC` gave 5-HT1A blocker -5, HTR1E antagonist 3, 5HT1E ag -1, S1P3 agonist 0 and HTR1A agonist 0.
Screening CCOc1ccc(-c2nnc(-c3cccnc3)o2)cc1OCC returned 5-HT1A blocker 6, S1P1 ag-PAM 89*, HTR1E antagonist 18, 5HT1E ag 0, S1P3 agonist -1 and HTR1A agonist -3.
Cc1sc2nc(C3CC3)nc(NCCNS(C)(=O)=O)c2c1C was read as 5-HT1A blocker 0, S1P1 ag-PAM 6, HTR1E antagonist 39*, 5HT1E ag 0, S1P3 agonist 0 and HTR1A agonist -2.
`CCOC(=O)C1CCCN(C(=O)c2cc3nc(-c4cccc(OC)c4)cc(C(F)(F)F)n3n2)C1` (stereo unspecified) gave 5-HT1A blocker 5, HTR1E antagonist 35*, 5HT1E ag 0, S1P3 agonist -1 and HTR1A agonist 4.
CC(=O)Nc1ccc(S(=O)(=O)N(C)c2ccc(O)cc2)cc1 was read as 5-HT1A blocker 1, S1P1 ag-PAM 6, HTR1E antagonist 4, 5HT1E ag 52*, S1P3 agonist -1 and HTR1A agonist -2.
For COc1ccc(-c2cn3c(C)c(C(=O)N4CCCc5ccccc54)sc3n2)cc1 the results were 5-HT1A blocker 4, S1P1 ag-PAM 70*, HTR1E antagonist 21, 5HT1E ag 1, S1P3 agonist -2 and HTR1A agonist 0.
CCOC(=O)N1CCC(N2C(=O)c3ccccc3C2Nc2cc(C(=O)OC)cc(C(=O)OC)c2)CC1 (stereo unspecified) was read as 5-HT1A blocker 29, S1P1 ag-PAM -14, HTR1E antagonist 6, 5HT1E ag 0, S1P3 agonist -1 and HTR1A agonist 0.
CC(=O)Nc1cccc(-c2nc3ccc(NC(C)=O)cc3[nH]2)c1 was read as 5-HT1A blocker 0, S1P1 ag-PAM -3, HTR1E antagonist -5, 5HT1E ag 0, S1P3 agonist 0 and HTR1A agonist -1.
`O=C(CN1C(=O)NC2(CCc3ccccc32)C1=O)c1ccc2c(c1)OCCO2` (stereo unspecified) gave 5-HT1A blocker -8, S1P1 ag-PAM -7, HTR1E antagonist -1, 5HT1E ag 1, S1P3 agonist 0 and HTR1A agonist 2.
COc1cccc(CNC(=O)C2CCN(c3cnccn3)CC2)c1 was read as 5-HT1A blocker -4, S1P1 ag-PAM 8, HTR1E antagonist 12, 5HT1E ag 2, S1P3 agonist 0 and HTR1A agonist -1.
For CCCC(=O)C1C(=O)CC(C)(C)C(c2cc(C)no2)C1=O (stereo unspecified) the results were 5-HT1A blocker -7, HTR1E antagonist -2, 5HT1E ag 0, S1P3 agonist 0 and HTR1A agonist 0.
Screening COc1ccc(OC)c(C2CC(=O)c3c([nH]c(C(=O)OC(C)C)c3C)C2)c1 (stereo unspecified) returned 5-HT1A blocker 71*, S1P1 ag-PAM -15, HTR1E antagonist 87*, 5HT1E ag -1, S1P3 agonist -1 and HTR1A agonist 0.
Screening Cc1cccc(N2CCN(C(=O)c3ccncc3)CC2)c1C returned 5-HT1A blocker -7, HTR1E antagonist -3, 5HT1E ag 19*, S1P3 agonist 0 and HTR1A agonist 2.
For Cc1nnc(SCc2cn3ccsc3n2)n(N)c1=O the results were 5-HT1A blocker 6, S1P1 ag-PAM 14, HTR1E antagonist 12, 5HT1E ag 0, S1P3 agonist -1 and HTR1A agonist -1.
Screening O=C(Nc1ccccc1)N1CCN(c2nc3ccccc3s2)CC1 returned 5-HT1A blocker -19, S1P1 ag-PAM 0, HTR1E antagonist -14, 5HT1E ag 12*, S1P3 agonist -1 and HTR1A agonist 2.
COc1ccc(OC)c(NC(=O)CN(c2ccc(C)cc2)S(=O)(=O)c2c(C)noc2C)c1 was read as 5-HT1A blocker 22, S1P1 ag-PAM 2, HTR1E antagonist 2, 5HT1E ag 2, S1P3 agonist 0 and HTR1A agonist 3.
Screening COc1ccc(-c2nc(-c3ccc(NC(=O)c4ccncc4)cc3)no2)cc1OC returned 5-HT1A blocker 43*, S1P1 ag-PAM 123*, HTR1E antagonist 29*, 5HT1E ag 1, S1P3 agonist 0 and HTR1A agonist 0.
`C=C(C)CSc1nnc(-c2ccccc2)n1N` gave 5-HT1A blocker 0, HTR1E antagonist -4, 5HT1E ag 42*, S1P3 agonist -2 and HTR1A agonist 1.
COC(=O)c1cc2ccsc2n1CC(=O)Nc1cc(Cl)ccc1OC was read as 5-HT1A blocker 52*, S1P1 ag-PAM 31, HTR1E antagonist 7, 5HT1E ag -1, S1P3 agonist -1 and HTR1A agonist -2.
Screening CSc1nc2[nH]c3c(c2c2nnnn12)CCCC3 returned S1P1 ag-PAM -35, HTR1E antagonist 36*, 5HT1E ag -1, S1P3 agonist -4 and HTR1A agonist 1.
Screening c1ccc(CNc2ncnc3c2cnn3-c2ccccc2)cc1 returned 5-HT1A blocker 7, S1P1 ag-PAM 6, HTR1E antagonist 29*, 5HT1E ag 0, S1P3 agonist 0 and HTR1A agonist 2.
Screening CCN(CC)C(=O)C1CCN(S(=O)(=O)c2ccc3oc4ccccc4c3c2)CC1 returned 5-HT1A blocker 8, S1P1 ag-PAM 84*, HTR1E antagonist 6, 5HT1E ag 1, S1P3 agonist -2 and HTR1A agonist 0.
CN(CC(=O)Nc1ccc(Cl)cc1)CC(=O)Nc1cc(Cl)ccc1C#N was read as 5-HT1A blocker 15, S1P1 ag-PAM 17, HTR1E antagonist 3, 5HT1E ag 0, S1P3 agonist 0 and HTR1A agonist -2.
For Cc1ccnc(NC(=O)CCC(=O)N(CC(=O)NC2CCCCC2)Cc2ccc3c(c2)OCO3)c1 the results were 5-HT1A blocker 9, S1P1 ag-PAM -26, HTR1E antagonist 5, 5HT1E ag 0, S1P3 agonist -1 and HTR1A agonist -3.
